Experimental data reported in ChEMBL document CHEMBL1208706, “Synthesis, antidepressant evaluation and QSAR studies of novel 2-(5H-[1,2,4]triazino[5,6-b]indol-3-ylthio)-N-(substituted phenyl)acetamides” (2010).

Test system: Mus musculus
Assay: Antidepressant activity in Swiss albino mouse assessed as reduction of immobility duration at 30 mg/kg, ip administered 3 times for 24 hrs measured after 1 hr last post dose by tail suspension test
Type: functional
Parameters: scale not given: the % may be the effect or the level left
Settings: route intraperitoneal
Procedure, shortened: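 Adult male Swiss albino mice (22 ± 2 g), housed with controlled humidity, temperature and day-night cycle. Compound in DMSO given ip at 30 mg/kg at t = 0, 18 and 24 h; vehicle controls got DMSO ip at 5 mL/kg. Tail suspension run 1 h after the final dose, immobility scored over 6 min. %DID = [(A − B)/A] × 100 against control; n = 6, mean ± SEM, one-way ANOVA with Dunnett's test.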

Row | SMILES | Activity [%]
1 | COc1ccc(NC(=O)CSc2nnc3c(n2)[nH]c2ccccc23)cc1 | 20.82
2 | O=C(CSc1nnc2c(n1)[nH]c1ccccc12)Nc1ccc(Br)cc1 | 67.59
3 | O=C(CSc1nnc2c(n1)[nH]c1ccccc12)NCc1ccccc1 | 56.75
4 | COc1ccccc1NC(=O)CSc1nnc2c(n1)[nH]c1ccccc12 | 24.3
5 | O=C(CSc1nnc2c(n1)[nH]c1ccccc12)Nc1cccc(Br)c1 | 66.57
6 | O=C(CSc1nnc2c(n1)[nH]c1ccccc12)Nc1ccccc1 | 70.62
7 | Cc1ccccc1NC(=O)CSc1nnc2c(n1)[nH]c1ccccc12 | 20.87
8 | O=C(CSc1nnc2c(n1)[nH]c1ccccc12)Nc1ccccc1Cl | 51.89
9 | O=C(CSc1nnc2c(n1)[nH]c1ccccc12)Nc1ccccc1Br | 42.84
10 | O=C(CSc1nnc2c(n1)[nH]c1ccccc12)Nc1ccccc1[N+](=O)[O-] | 42.66
11 | Cc1cccc(NC(=O)CSc2nnc3c(n2)[nH]c2ccccc23)c1 | 26.29
12 | COc1cccc(NC(=O)CSc2nnc3c(n2)[nH]c2ccccc23)c1 | 31.08
13 | O=C(CSc1nnc2c(n1)[nH]c1ccccc12)Nc1cccc(Cl)c1 | 57.15
14 | O=C(CSc1nnc2c(n1)[nH]c1ccccc12)Nc1cccc([N+](=O)[O-])c1 | 58.75
15 | O=C(CSc1nnc2c(n1)[nH]c1ccccc12)Nc1ccc(Cl)cc1 | 68.33
16 | Cc1ccc(NC(=O)CSc2n[nH]c3c4ccccc4nc-3n2)cc1 | 30.57
17 | O=C(CSc1n[nH]c2c3ccccc3nc-2n1)NC1CCCCC1 | 47.51
18 | O=C(CSc1nnc2c(n1)[nH]c1ccccc12)Nc1ccc([N+](=O)[O-])cc1 | 62.35
19 | CNCCC(Oc1ccc(C(F)(F)F)cc1)c1ccccc1 (stereo unspecified) [FLUOXETINE] | 69.48
20 | CN(C)CCCN1c2ccccc2CCc2ccccc21 [IMIPRAMINE] | 60.58
21 | O=C(NCCN1CCOCC1)c1ccc(Cl)cc1 [MOCLOBEMIDE] | 68.16
